Results from ChEMBL document CHEMBL4145690, “Rational Design and Structure Validation of a Novel Peptide Inhibitor of the Adenomatous-Polyposis-Coli (APC)-Rho-Guanine-Nucleotide-Exchange-Factor-4 (Asef) Interaction” (J Med Chem, 2018).
One block for each compound: values may come before it. Active and inactive are the calls of the source. No cut-off for these calls is given here. *1 amine or outer side, *2 acyl side, *3 side chain or, on linkers, in order; H or OH if unused. Where a SMILES comes first, the peptide text is derived from it. [ ]: non-standard residue; d: D form. The star is where a group is joined. X4 = O=C(C1(N[*:1])C[C@@H]2CC[C@H]1C2)[*:2]; X3 = O=C(c1cc2c(s1)CN([*:1])CC2)[*:2]; X2 = C=C(Br)C[C@H](N[*:1])C(=O)[*:2]; tBuAla = CC(C)(C)C[C@H](N)C(=O)O; hLeu = CC(C)CC[C@H](N)C(=O)O; Cbz = O=C(OCc1ccccc1)*

Experiments:
[1] = molecular target: T1, Adenomatous polyposis coli protein (Homo sapiens, UniProt P25054); assay: Binding affinity to His-tagged APC (unknown origin) assessed as association constant by surface plasmon resonance assay
T1 sequence (P25054 whole entry): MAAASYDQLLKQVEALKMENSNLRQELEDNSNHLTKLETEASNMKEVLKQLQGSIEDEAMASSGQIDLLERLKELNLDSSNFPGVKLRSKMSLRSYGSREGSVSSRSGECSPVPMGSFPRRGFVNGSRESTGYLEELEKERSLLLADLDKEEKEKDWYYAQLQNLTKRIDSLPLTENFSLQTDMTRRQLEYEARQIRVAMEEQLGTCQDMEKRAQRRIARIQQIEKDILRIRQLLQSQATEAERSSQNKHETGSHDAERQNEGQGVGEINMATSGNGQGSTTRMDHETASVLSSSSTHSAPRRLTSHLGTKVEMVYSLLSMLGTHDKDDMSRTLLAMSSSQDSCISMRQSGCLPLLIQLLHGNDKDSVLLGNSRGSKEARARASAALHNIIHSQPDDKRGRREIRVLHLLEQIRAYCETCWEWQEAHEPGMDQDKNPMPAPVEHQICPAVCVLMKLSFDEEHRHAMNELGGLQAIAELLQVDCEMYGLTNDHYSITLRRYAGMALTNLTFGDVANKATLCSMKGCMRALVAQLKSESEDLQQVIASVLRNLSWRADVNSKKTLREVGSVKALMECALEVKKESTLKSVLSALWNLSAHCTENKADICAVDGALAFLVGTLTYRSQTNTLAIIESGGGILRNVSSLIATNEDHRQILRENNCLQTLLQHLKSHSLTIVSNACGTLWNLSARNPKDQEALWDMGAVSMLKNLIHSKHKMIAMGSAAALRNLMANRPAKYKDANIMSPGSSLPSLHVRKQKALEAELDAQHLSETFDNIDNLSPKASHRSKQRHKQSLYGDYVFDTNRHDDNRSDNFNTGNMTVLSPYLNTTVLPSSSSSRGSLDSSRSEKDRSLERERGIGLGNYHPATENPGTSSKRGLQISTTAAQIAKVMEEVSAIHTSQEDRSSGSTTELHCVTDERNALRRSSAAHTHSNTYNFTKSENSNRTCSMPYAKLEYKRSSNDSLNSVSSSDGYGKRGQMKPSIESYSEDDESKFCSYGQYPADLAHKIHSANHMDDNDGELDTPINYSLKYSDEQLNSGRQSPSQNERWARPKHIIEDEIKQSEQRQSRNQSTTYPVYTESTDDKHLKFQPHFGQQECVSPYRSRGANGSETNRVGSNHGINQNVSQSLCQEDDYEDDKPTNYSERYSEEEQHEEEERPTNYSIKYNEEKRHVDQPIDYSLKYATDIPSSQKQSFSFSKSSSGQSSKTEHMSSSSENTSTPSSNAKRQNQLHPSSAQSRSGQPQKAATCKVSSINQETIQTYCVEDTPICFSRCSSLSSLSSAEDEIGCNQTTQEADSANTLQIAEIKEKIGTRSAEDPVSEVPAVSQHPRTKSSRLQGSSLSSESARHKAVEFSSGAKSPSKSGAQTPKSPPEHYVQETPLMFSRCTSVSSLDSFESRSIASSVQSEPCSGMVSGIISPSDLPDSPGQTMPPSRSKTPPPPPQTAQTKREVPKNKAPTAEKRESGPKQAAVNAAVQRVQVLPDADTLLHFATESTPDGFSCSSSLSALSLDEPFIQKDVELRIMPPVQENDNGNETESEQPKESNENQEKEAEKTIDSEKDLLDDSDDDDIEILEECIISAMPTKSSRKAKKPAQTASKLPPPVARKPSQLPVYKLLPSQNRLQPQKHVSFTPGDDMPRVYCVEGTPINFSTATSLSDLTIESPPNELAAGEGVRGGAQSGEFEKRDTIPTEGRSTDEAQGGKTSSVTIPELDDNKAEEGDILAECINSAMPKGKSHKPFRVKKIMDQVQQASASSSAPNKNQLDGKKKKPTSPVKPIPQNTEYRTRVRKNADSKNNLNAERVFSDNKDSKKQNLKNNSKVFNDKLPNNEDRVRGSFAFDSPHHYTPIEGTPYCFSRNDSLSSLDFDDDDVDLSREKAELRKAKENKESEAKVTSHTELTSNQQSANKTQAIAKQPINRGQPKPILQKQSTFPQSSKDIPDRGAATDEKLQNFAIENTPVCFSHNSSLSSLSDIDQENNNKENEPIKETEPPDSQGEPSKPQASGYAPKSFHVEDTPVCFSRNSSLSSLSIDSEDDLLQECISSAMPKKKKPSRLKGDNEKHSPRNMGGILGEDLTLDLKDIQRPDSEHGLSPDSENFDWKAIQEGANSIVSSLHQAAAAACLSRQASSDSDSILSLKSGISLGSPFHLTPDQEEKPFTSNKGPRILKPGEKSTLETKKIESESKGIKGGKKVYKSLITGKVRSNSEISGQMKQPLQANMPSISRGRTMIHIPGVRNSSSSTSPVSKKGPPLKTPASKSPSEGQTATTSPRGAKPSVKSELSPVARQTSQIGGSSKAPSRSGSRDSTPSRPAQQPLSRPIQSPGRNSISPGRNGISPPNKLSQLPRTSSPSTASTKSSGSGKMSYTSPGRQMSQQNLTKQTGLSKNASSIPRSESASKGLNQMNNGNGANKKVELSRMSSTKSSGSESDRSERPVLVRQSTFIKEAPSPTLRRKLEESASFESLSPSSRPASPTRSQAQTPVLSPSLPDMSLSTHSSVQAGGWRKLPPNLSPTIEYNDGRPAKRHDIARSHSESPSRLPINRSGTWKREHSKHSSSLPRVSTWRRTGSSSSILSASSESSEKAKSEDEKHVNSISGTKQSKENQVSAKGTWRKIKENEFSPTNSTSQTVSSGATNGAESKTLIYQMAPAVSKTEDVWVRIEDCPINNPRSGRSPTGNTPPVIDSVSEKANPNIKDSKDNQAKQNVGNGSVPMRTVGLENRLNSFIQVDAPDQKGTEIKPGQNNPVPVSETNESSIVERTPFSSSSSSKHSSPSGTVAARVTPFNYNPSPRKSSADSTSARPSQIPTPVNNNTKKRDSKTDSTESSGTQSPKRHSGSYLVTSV
In short: (§1)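 His-APC amine-coupled to a CM5 chip (EDC/NHS; protein in 50 mM Hepes, 300 mM NaCl, 1 mM EDTA, pH 7.5); BSA reference cell. Peptides injected in 0.05 M Hepes pH 7.5 at 30 µL/min; dissociation 6 min; regeneration with glycine-HCl pH 2.0. Kinetic constants fitted to a 1:1 Langmuir model.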

[2] = molecular target: T1, Adenomatous polyposis coli protein; assay: Binding affinity to His-tagged APC (unknown origin) assessed as residence time by surface plasmon resonance assay; in short: as §1
[3] = molecular target: T1, Adenomatous polyposis coli protein; assay: Binding affinity to APC protein (303 to 739 residues) (unknown origin) incubated for 60 mins followed by probe addition and measured after 60 mins by competitive fluorescence polarization assay
In short: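 Peptide in DMSO preincubated with protein 60 min at room temperature with shaking; probe added, then 60 min more. Controls: blank, tracer only, complex only. IC50 from dose-response curves, mean of three independent experiments.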

APC/Asef (Homo sapiens) [4] = molecular target: T2, APC/Asef (Homo sapiens) (UniProt P25054+Q9NR80); assay: Inhibition of Flag-APC (303 to 876 residues) (unknown origin) /HA-Asef (170 to 632 residues) (unknown origin) interaction expressed in HEK293T cell lysates at 10 uM incubated for 2 hrs by coimmunoprecipitation assay
In short: (§2)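 HEK293T cells co-transfected with Flag-APC (303–876) and HA-Asef (170–632); lysed in RIPA after 24 h and lysate cleared. Supernatant incubated with compound (2 or 10 µM) or DMSO for 2 h at 4 °C, then anti-FLAG M2 gel overnight at 4 °C. Beads washed and proteins analysed by western blot (anti-HA, anti-Flag), single experiment.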

[5] = molecular target: T1, Adenomatous polyposis coli protein; assay: Reversible binding affinity to His-tagged APC (unknown origin) by surface plasmon resonance assay; in short: as §1
[6] = molecular target: T1, Adenomatous polyposis coli protein; assay: Binding affinity to APC (unknown origin) at 37 degC by ITC method
In short: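 ITC at 37 °C in 50 mM HEPES pH 7.5, 300 mM NaCl, 1 mM EDTA. Titrations were repeated three times.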

[7] = molecular target: T1, Adenomatous polyposis coli protein; assay: Binding affinity to APC (unknown origin) assessed as induction of blue shifts in fluorescence for APC-compound complexes at 35 uM incubate fro 30 mins by tryptophan fluorescence measurements assay
In short: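 APC protein (5 µM) alone or with peptide at 35 µM in 50 mM Hepes pH 7.5, 300 mM NaCl, 1 mM EDTA, 50 µL. Incubated 30 min at room temperature with gentle shaking. Tryptophan excited at 280 nm; emission scanned 300–500 nm. Run in triplicate.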

[8] = molecular target: T1, Adenomatous polyposis coli protein; assay: Binding affinity to His-tagged APC (unknown origin) assessed as dissociation constant by surface plasmon resonance assay; in short: as §1
[9] = molecular target: T1, Adenomatous polyposis coli protein; assay: Binding affinity to His-tagged APC (unknown origin) by surface plasmon resonance assay; in short: as §1
[10] = molecular target: T1, Adenomatous polyposis coli protein; assay: Binding affinity to APC (unknown origin) at 30 degC by ITC method
In short: (§3)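 ITC in 50 mM HEPES pH 7.5, 300 mM NaCl, 1 mM EDTA at 30 °C. Titrations were repeated three times. Kd, ΔG, ΔH and −TΔS are averages of the three independent experiments. L/P ratio gives sites per APC.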

[11] = molecular target: T1, Adenomatous polyposis coli protein; assay: Binding affinity to APC (unknown origin) assessed as association constant at 30 degC by ITC method; in short: as §3
APC/Asef (Homo sapiens) [12] = molecular target: T2, APC/Asef (Homo sapiens); assay: Inhibition of Flag-APC (303 to 876 residues) (unknown origin) /HA-Asef (170 to 632 residues) (unknown origin) interaction expressed in HEK293T cell lysates incubated for 2 hrs by coimmunoprecipitation assay; in short: as §2
[13] = molecular target: T1, Adenomatous polyposis coli protein; assay: Binding affinity to APC (unknown origin) assessed as intramolecular hydrogen bond formation by 1H nuclear magnetic resonance based hydrogen-deuterium-exchange assay

Compound: C=C(Br)C[C@H](NC(=O)[C@H](CO)NC(=O)[C@H](CCC(=O)O)NC(=O)CNC(=O)[C@H](C)NC(=O)OCc1ccccc1)C(=O)N[C@@H](Cc1ccc(O)cc1)C(=O)N[C@@H](CCC(=O)O)C(N)=O (Cbz-AGES[X2]YE-NH2)
IC50 [3]: 1820 nM

Compound: C[C@H](NC(=O)OCc1ccccc1)C(=O)NCC(=O)N[C@@H](CCC(=O)O)C(=O)N[C@@H](CO)C(=O)NC1(C(=O)N[C@@H](Cc2ccc(O)cc2)C(=O)N[C@@H](CCC(=O)O)C(N)=O)C[C@@H]2CC[C@H]1C2 (some centres undefined) (Cbz-AGES[X4]YE-NH2)
IC50 [3]: 128000 nM

Compound: CC(C)C[C@H](NC(=O)[C@H](Cc1ccc(O)cc1)NC(=O)[C@H](CCC(=O)O)NC(=O)CNC(=O)[C@H](C)NC(=O)OCc1ccccc1)C(=O)N[C@@H](Cc1ccc(O)cc1)C(=O)N[C@@H](CCC(=O)O)C(N)=O (Cbz-AGEYLYE-NH2)
IC50 [3]: 5460 nM

Compound: C[C@H](NC(=O)OCc1ccccc1)C(=O)NCC(=O)N[C@@H](CCC(=O)O)C(=O)N1CCc2cc(C(=O)N[C@@H](Cc3ccc(O)cc3)C(=O)N[C@@H](CCC(=O)O)C(N)=O)sc2C1 (Cbz-AGE[X3]YE-NH2)
Kd [3]: Not Active

The remaining lines, values ahead:

K [1]: 1.92 ×10⁵ /M/s
TIME [2]: 0.00333 h
IC50 [3]: 1090 nM
inhibition (APC/Asef (Homo sapiens) [4]): Active
Activity [5]: Dose-dependent effect
Kd [6]: 1800 nM
Activity [7]: Active
K [8]: 8.2 ×10⁻² /s
Kd [9]: 430 nM
Kd [10]: 210 nM
K [11]: 4.71 ×10⁶ /M
Compound: CC(C)C[C@H](NC(=O)[C@H](C)NC(=O)[C@H](CCC(=O)O)NC(=O)CNC(=O)[C@H](C)NC(=O)OCc1ccccc1)C(=O)N[C@@H](Cc1ccc(O)cc1)C(=O)N[C@@H](CCC(=O)O)C(N)=O (Cbz-AGEALYE-NH2)

K [1]: 3.05 ×10⁵ /M/s
TIME [2]: 0.00417 h
IC50 [3]: 250 nM
inhibition [5]: Dose-dependent effect
Kd [6]: 210 nM
Activity [7]: Active
K [8]: 6.7 ×10⁻² /s
Kd [9]: 220 nM
Kd [10]: 12 nM
inhibition (APC/Asef (Homo sapiens) [12]): Dose-dependent effect
Activity [13]: Active
K [11]: 8.21 ×10⁷ /M
Compound: CC(C)C[C@H](NC(=O)[C@H](CO)NC(=O)[C@H](CCC(=O)O)NC(=O)CNC(=O)[C@H](C)NC(=O)OCc1ccccc1)C(=O)N[C@@H](Cc1ccc(O)cc1)C(=O)N[C@@H](CCC(=O)O)C(N)=O (Cbz-AGESLYE-NH2)

IC50 [3]: 840 nM
Compound: CC(C)CC[C@H](NC(=O)[C@H](CO)NC(=O)[C@H](CCC(=O)O)NC(=O)CNC(=O)[C@H](C)NC(=O)OCc1ccccc1)C(=O)N[C@@H](Cc1ccc(O)cc1)C(=O)N[C@@H](CCC(=O)O)C(N)=O (Cbz-AGES[hLeu]YE-NH2)

IC50 [3]: 1780 nM
Compound: C[C@H](NC(=O)OCc1ccccc1)C(=O)NCC(=O)N[C@@H](CCC(=O)O)C(=O)N[C@@H](CO)C(=O)N[C@@H](CC(C)(C)C)C(=O)N[C@@H](Cc1ccc(O)cc1)C(=O)N[C@@H](CCC(=O)O)C(N)=O (Cbz-AGES[tBuAla]YE-NH2)
